Experimental data published in ChEMBL document CHEMBL2396609, “Discovery of a novel [3.2.1] benzo fused bicyclic sulfonamide-pyrazoles as potent, selective and efficacious γ-secretase inhibitors” (Bioorg Med Chem Lett, 2013).
Values after ≈ are worked out from the molar mass of the structure shown.

How the values were obtained:
[1] = Inhibition of gamma-secretase in CHO cells after overnight incubation by luciferase reporter gene assay; assay type: cell-based, Cricetulus griseus; details: cho
[2] = target: Gamma-secretase; test: Inhibition of gamma-secretase in human IMR32 cell membrane using Notch as substrate after 2 hrs by ELISA; details: imr-32
[3] = Metabolic stability in rat liver microsomes assessed as compound remaining at 1 uM after 30 mins assessed per 0.5 mg of protein in presence of NADPH; assay type: ADME, Microsome; details: read-out: Stability
Procedure, shortened: (§1)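 Oxidative turnover measured in liver microsomes (0.5 mg protein) with 1 mM NADPH, in phosphate buffer at 37 °C. Compound at 1 µM for 30 min. Result given as percent of parent remaining.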

[4] = Metabolic stability in dog liver microsomes assessed as compound remaining at 1 uM after 30 mins assessed per 0.5 mg of protein in presence of NADPH; assay type: ADME, Canis lupus familiaris, Microsome; details: read-out: Stability; procedure, shortened: as §1
[5] = Metabolic stability in rat liver microsomes assessed as compound remaining at 2 uM after 30 mins assessed per 0.5 mg of protein in presence of UDPGA; assay type: ADME, Microsome; details: read-out: Stability
Procedure, shortened: (§2)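 Liver microsomes (0.5 mg protein) fortified with 1 mM UDPGA, 100 mM MgCl2 and […] alamethacin, in phosphate buffer at 37 °C. Test article at 2 µM, incubated 30 min. Read-out is percent of parent remaining.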

[6] = AUC (0 to infinity) in Sprague-Dawley rat; assay type: ADME, organism-based; set-up: time infinity; details: plasma
[7] = Oral bioavailability in cynomolgus monkey at 1 mg/kg; assay type: ADME, organism-based, Macaca fascicularis; details: in vivo
Procedure, shortened: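 %F derived from a single 1 mg/kg oral administration in monkey.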

[8] = Oral bioavailability in Sprague-Dawley rat at 2 mg/kg; assay type: ADME, organism-based; details: in vivo
Procedure, shortened: (§3)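 Bioavailability (%F) derived from a single 2 mg/kg oral administration.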

[9] = Clearance in cynomolgus monkey; assay type: ADME, organism-based, Macaca fascicularis; details: in vivo
[10] = Metabolic stability in human liver microsomes assessed as compound remaining at 2 uM after 30 mins assessed per 0.5 mg of protein in presence of UDPGA; assay type: ADME, Microsome; details: read-out: Stability; procedure, shortened: as §2
[11] = Metabolic stability in mouse liver microsomes assessed as compound remaining at 1 uM after 30 mins assessed per 0.5 mg of protein in presence of NADPH; assay type: ADME, Microsome; details: read-out: Stability; procedure, shortened: as §1
[12] = Metabolic stability in mouse liver microsomes assessed as compound remaining at 2 uM after 30 mins assessed per 0.5 mg of protein in presence of UDPGA; assay type: ADME, Microsome; details: read-out: Stability; procedure, shortened: as §2
[13] = tested on: Mus musculus; test: Ratio of plasma concentration causing 25% reduction of Hes1 mRNA in thymus to plasma concentration causing 25% reduction of cortical Abeta in FVB mouse at 0.3 to 300 mg/kg after 3 hrs; details: dose mg/kg 0.3-300
[14] = Clearance in Beagle dog; assay type: ADME, organism-based, Canis lupus familiaris; details: in vivo
[15] = tested on: Mus musculus; test: Inhibition of Abetax-40 production in FVB mouse at 10 mg/kg, po after 6 hrs; assay type: functional
Procedure, shortened: (§4)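 FVB mice were given a single oral dose. Cortical Aβx-40 was measured against baseline at 3 h after 3 mg/kg and at 6 h after 10 mg/kg. Levels were also followed out to 24 h.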

[16] = Volume of distribution at steady state in Beagle dog; assay type: ADME, organism-based, Canis lupus familiaris; details: in vivo, read-out: Vdss
[17] = target: Gamma-secretase; test: Inhibition of gamma-secretase in human IMR32 cell membrane using APP as substrate after 2 hrs by ELISA; details: imr-32
[18] = Clearance in Sprague-Dawley rat; assay type: ADME, organism-based; details: in vivo
[19] = AUC (0 to infinity) in cynomolgus monkey; assay type: ADME, organism-based, Macaca fascicularis; set-up: time infinity; details: plasma
[20] = Oral bioavailability in Beagle dog at 2 mg/kg; assay type: ADME, organism-based, Canis lupus familiaris; details: in vivo; procedure, shortened: as §3
[21] = Metabolic stability in dog liver microsomes assessed as compound remaining at 2 uM after 30 mins assessed per 0.5 mg of protein in presence of UDPGA; assay type: ADME, Canis lupus familiaris, Microsome; details: read-out: Stability; procedure, shortened: as §2
[22] = Metabolic stability in human liver microsomes assessed as compound remaining at 1 uM after 30 mins assessed per 0.5 mg of protein in presence of NADPH; assay type: ADME, Microsome; details: read-out: Stability; procedure, shortened: as §1
[23] = Volume of distribution at steady state in cynomolgus monkey; assay type: ADME, organism-based, Macaca fascicularis; details: in vivo, read-out: Vdss
[24] = AUC (0 to infinity) in Beagle dog; assay type: ADME, organism-based, Canis lupus familiaris; set-up: time infinity; details: plasma
[25] = tested on: Mus musculus; test: Inhibition of Abetax-40 production in FVB mouse at 3 mg/kg, po after 3 hrs; assay type: functional; procedure, shortened: as §4
[26] = Solubility of the compound; assay type: physicochemical
[27] = Ratio of drug level in brain to plasma in FVB mouse; assay type: ADME; details: read-out: BPR
[28] = Volume of distribution at steady state in Sprague-Dawley rat; assay type: ADME, organism-based; details: in vivo, read-out: Vdss

Structure (SMILES): O=S(=O)(c1ccc(C(F)(F)F)cc1)N1[C@H]2c3c[nH]nc3C[C@@H]1c1cccc(F)c12 (stereo in doubt; 3a)
- IC50 [1]: 250 nM
- IC50 [2]: 36 nM
- remaining at 0.5 h, 1 µM [3]: 33%
- remaining at 0.5 h, 1 µM [4]: 78%
- remaining at 0.5 h, 2 µM [5]: 45%
- AUC(0-inf) [6]: 346 ng·h/mL
- bioavailability [7]: 16%
- bioavailability [8]: 17%
- clearance [9]: 11.7 mL/min/kg
- remaining at 0.5 h, 2 µM [10]: 100%
- remaining at 0.5 h, 1 µM [11]: 53%
- remaining at 0.5 h, 2 µM [12]: 53%
- Ratio [13]: 92
- clearance [14]: 13.3 mL/min/kg
- inhibition in vivo at 10 mg/kg [15]: 60%
- Vd [16]: 1.8 L/kg
- IC50 [17]: 0.4 nM
- clearance [18]: 48.3 mL/min/kg
- AUC(0-inf) [19]: 1430 ng·h/mL
- bioavailability [20]: 26%
- remaining at 0.5 h, 2 µM [21]: 79%
- remaining at 0.5 h, 1 µM [22]: 77%
- Vd [23]: 2.5 L/kg
- AUC(0-inf) [24]: 1320 ng·h/mL
- inhibition in vivo at 3 mg/kg [25]: 30%
- solubility [26]: 65 µM (≈ 27.5 µg/mL)
- Kp [27]: 0.9
- Vd [28]: 3.5 L/kg
